Screens from PubChem.
Shown are actives, neighbours in structure and some others; about 3.7% of the full set was active somewhere.
hERG rescue: hERG (human) protection from proarrhythmic block; CHO-hERG, FluxOR thallium flux, dofetilide IC70 present; hit rate 0.51% among 310,000; activation (rescue from dofetilide block), less the hit threshold, % at 10 µM;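 active means activation above the mean of controls blocked by dofetilide plus 5 SD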;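 further: thallium influx through hERG after potassium depolarization seen as dye fluorescence rise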
Kir21 block: blocks the mouse Kir2.1 inward-rectifier potassium channel; P35561; HEK293-Kir2.1, FluxOR thallium flux fluorescence; active compounds read low; B-score at 10 µM; hit rate 0.85% among 310,000; AID 1672;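 active means fluorescence ratio B-score at or below minus 3 SD of library scores, with starting-brightness B-score within 2 SD, cut at about -4.2 in these data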;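 further: channel flux triggered by added potassium and thallium sulfate stimulus; B-score of peak minus minimum fluorescence over baseline after thallium stimulus; more negative B-score means stronger Kir2.1 block with less thallium influx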
KCNK9 inh: human KCNK9 channel inhibition; Q9NPC2; HEK293 KCNK9, FluxOR thallium flux fluorescence; active compounds read low; B-score at 10 µM; hit rate 1.2% among 310,000; AID 488922;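 active means ratio B-score over 3 SD below the library mean, with starting fluorescence within 5 SD of its mean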;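 further: negative B-score means less thallium flux so channel inhibition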
Target sequence (Q9NPC2 whole entry, looked up): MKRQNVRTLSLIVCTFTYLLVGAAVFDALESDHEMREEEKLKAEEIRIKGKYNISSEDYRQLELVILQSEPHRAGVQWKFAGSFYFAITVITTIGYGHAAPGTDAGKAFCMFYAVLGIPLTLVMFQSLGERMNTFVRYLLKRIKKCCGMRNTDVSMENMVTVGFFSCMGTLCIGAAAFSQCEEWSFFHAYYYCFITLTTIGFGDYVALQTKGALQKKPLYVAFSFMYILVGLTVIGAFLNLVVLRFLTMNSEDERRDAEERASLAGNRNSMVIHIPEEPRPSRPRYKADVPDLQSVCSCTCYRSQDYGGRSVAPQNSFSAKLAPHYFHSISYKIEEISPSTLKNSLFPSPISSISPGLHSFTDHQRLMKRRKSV
KCNQ1 block: blocks the human KCNQ1 potassium channel | CHO-K1 KCNQ1, FluxOR thallium flux fluorescence; active compounds read high | hit rate 1.3% among 310,000 | B-score at 10 µM | P51787;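 active means compounds whose thallium flux B-score, printed positive for inhibition, exceeds three library SD while starting fluorescence stays within three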;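 further: channel opened by potassium depolarization with thallium stimulus after 20 min compound exposure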
KCNK3 block: human KCNK3 channel inhibition, primary screen; AID 602410; B-score at 10 µM; hit rate 0.84% among 340,000; O14649; CHO-KCNK3 thallium flux, FluxOR fluorescence; active compounds read low;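 active means B-score under library mean minus 4 SD, starting fluorescence ratio at most library mean plus 5 SD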;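 further: more negative B-score means stronger inhibition of thallium flux through KCNK3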
Target sequence (O14649 whole entry, looked up): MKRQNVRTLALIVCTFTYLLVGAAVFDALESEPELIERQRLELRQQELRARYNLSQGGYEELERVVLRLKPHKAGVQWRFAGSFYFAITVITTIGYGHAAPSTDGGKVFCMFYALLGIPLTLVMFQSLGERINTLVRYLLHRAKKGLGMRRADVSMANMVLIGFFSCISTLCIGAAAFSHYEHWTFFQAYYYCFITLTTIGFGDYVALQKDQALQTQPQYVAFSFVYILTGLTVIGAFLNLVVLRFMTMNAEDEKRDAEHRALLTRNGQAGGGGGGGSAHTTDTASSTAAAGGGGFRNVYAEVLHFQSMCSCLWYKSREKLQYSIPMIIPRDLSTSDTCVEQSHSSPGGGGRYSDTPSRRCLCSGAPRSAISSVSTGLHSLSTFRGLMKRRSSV
KCNQ1 act: human KCNQ1 channel potentiation or activation; AID 2648; hit rate 0.35% among 310,000; CHO-K1 KCNQ1, thallium flux FluxOR fluorescence; active compounds read high; B-score at 10 µM;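 active means fluorescence ratio B-score, a plate-corrected score, at least three library SD, with initial intensity B-score within 5 SD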
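Schedule – 37 °C overnight plating, 90-min dark dye load, 20-min compound pretreatment · System – stable KCNQ1 CHO-K1 line · Probe or stimulus – thallium- and potassium-containing depolarizing buffer · Measured by – kinetic FluxOR fluorescence, 10 s baseline plus 110 s post-stimulus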
Large screens that a line does not name were inactive; ! = a repeat was not active.

CC(C)Oc1ccc(C(CC(=O)NCc2ccco2)c2ccccc2)cc1 (stereo unspecified)	KCNK9 inh -7.18
CC(NCC(O)COCc1ccc(Cl)cc1)c1ccccc1 (stereo unspecified)	Kir21 block -8.5
CN1N=C(C(=O)N=c2sc3ccccc3n2C)CCC1=O	none (no result: hERG rescue, Kir21 block, KCNK9 inh, KCNQ1 block, KCNQ1 act)
CCOC(=O)c1c(NC(=S)NC)sc2c1CC(C)(C)SC2	hERG rescue 44.5, KCNQ1 act 71
CCN1/C(=C/c2ccc3cc(C)cc(C)c3[n+]2CC)Sc2cc(C)ccc21	none (no result: hERG rescue, Kir21 block, KCNK9 inh, KCNQ1 block, KCNQ1 act)
CN(C)CC/C=C1\c2ccccc2COc2ccccc21	none
S=C(Nc1ccccc1Cl)NC1CCN(Cc2ccccc2)CC1	Kir21 block -6.74
O=[N+]([O-])c1ccccc1CCc1cnc(Cl)s1	none
COc1ccc(OCC(=O)NCc2nc(-c3ccccc3)no2)cc1	none (no result: hERG rescue, Kir21 block, KCNK9 inh, KCNQ1 block, KCNQ1 act)
CCOC(=O)c1c(NC(=O)CN2CCN(C(=O)c3ccco3)CC2)sc2c1CCCC2	hERG rescue 29, KCNQ1 act 14
COCC(C)NC(C(=O)Nc1ccc(Cl)c([N+](=O)[O-])c1)c1ccccc1 (stereo unspecified)	none
CN1C(=O)/C(=C\c2cc(N=Nc3ccccc3)ccc2O)SC1=S	KCNQ1 block 7
Oc1ccccc1C1=NN(c2ccccc2)C(c2ccc(F)cc2)C1 (stereo unspecified)	none
NS(=O)(=O)OCC(Cc1ccccc1)N1C(=O)c2ccccc2C1=O (stereo unspecified)	none
CC(C)Cn1nc(C(=O)Nc2nnc(C3CC3)s2)c2ccccc2c1=O	none (no result: hERG rescue, Kir21 block, KCNK9 inh, KCNQ1 block, KCNQ1 act)
CCOc1ccc(CCNC(=O)COC(=O)c2ccc[nH]c2=O)cc1OCC	none (no result: hERG rescue, Kir21 block, KCNK9 inh, KCNQ1 block, KCNQ1 act)
CC(C)c1ccc(Nc2nnns2)cc1	none
COc1ccc(S(=O)(=O)Nc2ccc3c(c2)C(=O)N([C@H](C)CO)C[C@H](C)[C@@H](CN(C)S(=O)(=O)c2cccs2)O3)cc1	none (no result: hERG rescue, Kir21 block, KCNK9 inh, KCNQ1 block, KCNQ1 act)
CN1CCN(C2=Cc3ccccc3Sc3cc(F)ccc32)CC1	Kir21 block -8.4
Cc1ccccc1CCN(C(=O)c1csnn1)C(C(=O)NC1CCCC1)c1ccco1 (stereo unspecified)	none
CCOc1cc(/C=N/n2cnnc2)ccc1OS(=O)(=O)c1ccc(C)cc1	Kir21 block -5.48
CCOc1ccc(NC(=O)c2ccc3c(c2)CCN3S(C)(=O)=O)cc1	hERG rescue 11.1
OC[C@H]1O[C@H](OC[C@H]2O[C@H](OC[C@H]3O[C@H](O[C@]4(CO)O[C@H](CO)[C@@H](O)[C@@H]4O)[C@H](O)[C@@H](O)[C@@H]3O)[C@H](O)[C@@H](O)[C@H]2O)[C@H](O)[C@@H](O)[C@H]1O	KCNQ1 act 32
COc1ccc(CCN2C(=O)CSC2=S)cc1OC	hERG rescue 4.7
CN1CCCN(c2ncnc3scc(-c4ccc(F)cc4)c23)CC1	none
Cc1ccccc1C(=O)NCC(=O)OC(C)C(=O)Nc1cccc(S(=O)(=O)N2CCOCC2)c1 (stereo unspecified)	none
Cc1ccc(S(=O)(=O)NCC(=O)OCC(=O)Nc2ccc3c(c2)OCCO3)cc1	none (no result: hERG rescue, Kir21 block, KCNK9 inh, KCNQ1 block, KCNQ1 act)
CC(=O)c1ccc(NC(=O)CN2CCC(NC(=O)C3CCCCC3)CC2)cc1	hERG rescue 6.1
CCC1=NN(C(=O)C(=O)Nc2ccc(Br)cc2)C(O)(C(F)(F)F)C1 (stereo unspecified)	KCNQ1 block 6
O=C(Nc1cc([N+](=O)[O-])ccc1Cl)C(Sc1ccccc1)c1ccccc1 (stereo unspecified)	KCNK9 inh -7.08
COc1ccc(CNC(=O)CN(C)Cc2ccc(SC)cc2)cc1	Kir21 block -6.75
COc1cc(Cl)c(C)cc1NC(=O)CSc1sc2c(O)cc(=O)[nH]c2c1C#N	hERG rescue 4.7
COC(=O)c1cc(S(=O)(=O)N2CCN(c3ccc(C(C)=O)cc3)CC2)cn1C	none
Cc1ccc2nc(/C(C#N)=C\c3cc(C)n(-c4cccc([N+](=O)[O-])c4)c3C)[nH]c2c1	KCNQ1 block 8
Cc1ccc(C(C[N+](=O)[O-])Sc2ccc(N)cc2)cc1 (stereo unspecified)	none
CCOC(=O)Cn1c(COc2ccccc2OC)[n+](C)c2ccccc21	none
COc1cccc(OC)c1C(=O)NC(=S)N1CCN(c2ccc(C(F)(F)F)cc2[N+](=O)[O-])CC1	hERG rescue 11
O=C(Nc1ccc(Cl)cc1Cl)c1ccc(-c2ccccc2)cc1	none
COc1ccc(C(=O)/C=C/c2cccc(OCc3ccccc3)c2)cc1CSCC(=O)O	Kir21 block -6.23
CC(c1ccccc1)N1CCC(CNC(=S)Nc2cccc(Cl)c2)C1 (stereo unspecified)	Kir21 block -5.89
CNc1ncnc2c1cnn2C1CCCCO1 (stereo unspecified)	none (no result: hERG rescue, Kir21 block, KCNK9 inh, KCNQ1 block, KCNQ1 act)
COc1ccc(CC(=O)N(C)CC(=O)Nc2ccc(F)cc2)cc1S(=O)(=O)N1CCOCC1	none (no result: hERG rescue, Kir21 block, KCNK9 inh, KCNQ1 block, KCNQ1 act)
CCOc1ccc(C(=O)C(CCC(CN(C)C)C(=O)c2ccc(OCC)cc2)CN(C)C)cc1 (stereo unspecified)	KCNQ1 act 8
COC(=O)/C=C/c1c(C)nc(NCc2ccccc2)nc1Cl	none
OCCC1CN(Cc2ccc(-c3ccco3)cc2)CCN1Cc1ccsc1 (stereo unspecified)	Kir21 block -4.5
CC(=O)c1c(O)c(C)c(O)c2c1OC1=CC(=O)C(C(C)=O)C(=O)[C@@]12C (stereo partly specified)	KCNQ1 block 7
CCN1C(=O)/C(=C/c2cn(-c3ccccc3)nc2-c2cccnc2)SC1=S	KCNK3 block -10 (no result: hERG rescue, Kir21 block, KCNK9 inh, KCNQ1 block, KCNQ1 act)
Cc1ccc(N2CCN(C(=O)Nc3cccc([N+](=O)[O-])c3)CC2C)cc1 (stereo unspecified)	KCNQ1 block 6
CSc1nc2cc(Oc3cccc(Cl)c3Cl)c(Cl)cc2[nH]1	KCNQ1 block 14, KCNK3 block -11
O=C(COC(=O)C1CC(=O)N(Cc2ccco2)C1)c1ccc(OC(=O)c2ccccc2)cc1 (stereo unspecified)	Kir21 block -6.2
COc1ccc(C(=Cc2cc(OC)c(OC)cc2[N+](=O)[O-])C(=O)O)cc1	none (no result: hERG rescue, Kir21 block, KCNK9 inh, KCNQ1 block, KCNQ1 act)
c1ccc2c(Nc3ccc(N4CCOCC4)cc3)nc(N3CCOCC3)nc2c1	none
COc1ccc(OC)c(S(=O)(=O)NCc2csc(-c3ccccc3)n2)c1	Kir21 block -4.2
COc1ccc2cc(C(C)=O)c(=O)oc2c1	none
Cc1c(NC(=S)NC(=O)c2sc3ccccc3c2Cl)cccc1C(=O)O	none
COc1cc(/C=C2/SC(=S)N(CC(=O)O)C2=O)ccc1OCC(=O)Nc1ccc(C)c(C)c1	hERG rescue 19
C=CCNCCOCCOc1ccc(Cl)cc1C(C)(C)C	Kir21 block -11
Cc1cc(C)c2c(=O)n(CC(=O)N3CCC(Cc4ccccc4)CC3)sc2n1	none (no result: KCNK3 block)
Cc1sc2nc(C(C)C)nc(SCC(=O)N3CCN(C(=O)c4ccco4)CC3)c2c1C	none
O=S(=O)(Nc1ccc(-n2cnnn2)cc1)c1cccc(Cl)c1	none (no result: hERG rescue, Kir21 block, KCNK9 inh, KCNQ1 block, KCNQ1 act)
Cc1cc(SCC(=O)NCCC2=CCCCC2)nc2ccccc12	Kir21 block -16
CSc1nc2c(c(=O)[nH]1)C(c1ccc(C(F)(F)F)cc1)CC(=O)N2 (stereo unspecified)	none
COCCOC1CCN(C(=O)c2cc(COc3ccc(F)cc3F)on2)CC1	none
CN(CCC#N)C(=O)COC(=O)c1c2c(nc3ccccc13)/C(=C\c1ccco1)CC2	KCNK3 block -8.9 (no result: hERG rescue, Kir21 block, KCNK9 inh, KCNQ1 block, KCNQ1 act)
